Laboratory results published in article PMC3769332 (Molecular & Cellular Proteomics : MCP, 2013).
Ends that are not written are not given here.

What was measured:
Xenopus embryo = experiment: Neural tube closure in Xenopus embryos; format: in vivo, Xenopus laevis; conditions: MO injected in dorsal blastomeres at 4- to 8-cell stage
SCRIB_3 = molecular target: T1, SCRIB_3 (Homo sapiens, UniProt Q14160); experiment: HTRF peptide-GST-PDZ binding
T1 sequence (Q14160 1004-1093 limits assumed): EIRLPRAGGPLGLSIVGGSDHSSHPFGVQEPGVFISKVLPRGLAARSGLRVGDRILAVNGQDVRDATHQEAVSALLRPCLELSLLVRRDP

Scrib PDZ1 = experiment: HTRF peptide binding to Scrib PDZ1; design: species or system human
GST-Scrib PDZ3 = molecular target: T2, GST-Scrib PDZ3 (human, UniProt Q14160 994-1103); experiment: AlphaScreen or HTRF
T2 sequence (looked up): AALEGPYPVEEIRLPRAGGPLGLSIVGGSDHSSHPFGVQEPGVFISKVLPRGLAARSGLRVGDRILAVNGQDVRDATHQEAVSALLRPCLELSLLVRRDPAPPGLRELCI

T47D cells = experiment: Boyden chamber cell migration, T47D; format: cell-based; conditions: stimulation with 1 nM HRG, 12 h
Outline: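 Transwell migration through 8-μm pore polycarbonate membranes, underside coated with 25 μg/ml rat-tail collagen I. T47D cells were lipofectamine-transfected with pEGFP, pEGFP-Vangl2 or mutants, serum-starved 16 h, and seeded in the top chamber. The bottom chamber held medium with or without HRG for 12 h. Non-migrated cells were scraped off; migrated cells were fixed in 4% formaldehyde, crystal violet-stained (0.1%) and counted. Fold change, three independent experiments summed.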

wild-type MEFs = experiment: Boyden chamber cell migration, wild-type MEF; format: cell-based, mouse; conditions: serum-induced
Outline: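 MEFs, wild-type or Crc/Crc, nucleofected transiently with GFP or GFP-Vangl2, then serum-starved 16 h and plated in the upper chamber of 8-μm pore polycarbonate transwells. Filter underside coated with human fibronectin ([…]). Serum (FCS) served as chemoattractant. Migrated cells were fixed in 4% formaldehyde, stained with 0.1% crystal violet and counted. Mann–Whitney U test versus control.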

Scrib PDZ3 domain = experiment: GST-Scrib PDZ pull-down, individual domain; format: binding, human; conditions: pull-down on HEK 293T extracts
MEF^Crc/Crc = experiment: Boyden chamber cell migration, MEF Crc/Crc; format: cell-based, mouse; conditions: MEFs deficient for Scrib, serum-induced
[1] = tested on: GST fused to the four Scrib PDZ domains; experiment: GST-Scrib PDZ pull-down; format: binding, human; conditions: pull-down on transfected HEK 293T extracts
Scrib PDZ4 = experiment: GST-Scrib PDZ pull-down, individual domain; format: binding, human; conditions: pull-down on HEK 293T extracts
SNX27 = experiment: Co-affinity purification with SNX27, HEK 293T; format: cell-based; conditions: streptavidin affinity purification, Western blot

SNX27 MO: morpholino 5′-TCCCCCTCCTCGTCCGCCATCTTTT-3′ targeting SNX27 translation initiation (all phosphorodiamidate morpholino (PMO))
neural tube closure (Xenopus embryo): neural tube closure was strongly impaired in a dose-dependent manner

KSHKFVMRLQSETSV [Vangl2]
EC50 (SCRIB_3): 13 µM

H-VLKNMNDPAWDETNL-OH [βPIX]
binding to Scrib PDZ1 (Scrib PDZ1): strongly bound | binding to Scrib PDZ3 (SCRIB_3; HTRF): able to bind

MSCCRSSRTRRETQL [synthetic E6 carboxy-terminal peptide]
EC50 (GST-Scrib PDZ3): 0.4 µM

B1: GFP-Vangl2: GFP fusion of Vangl2 overexpressed in cells (protein)
chain: MDTESQYSGYSYKSGHSRSSRKHRDRRDRHRSKSRDGGRGDKSVTIQAPGEPLLDNESTRGDERDDNWGETTTVVTGTSEHSISHDDLTRIAKDMEDSVPLDCSRHLGVAAGATLALLSFLTPLAFLLLPPLLWREELEPCGTACEGLFISVAFKLLILLLGSWALFFRRPKASLPRVFVLRALLMVLVFLLVVSYWLFYGVRILDARERSYQGVVQFAVSLVDALLFVHYLAVVLLELRQLQPQFTLKVVRSTDGASRFYNVGHLSIQRVAVWILEKYYHDFPVYNPALLNLPKSVLAKKVSGFKVYSLGEENSTNNSTGQSRAVIAAAARRRDNSHNEYYYEEAEHERRVRKRRARLVVAVEEAFTHIKRLQEEEQKNPREVMDPREAAQAIFASMARAMQKYLRTTKQQPYHTMESILQHLEFCITHDMTPKAFLERYLAAGPTIQYHKERWLAKQWTLVSEEPVTNGLKDGIVFLLKRQDFSLVVSTKKVPFFKLSEEFVDPKSHKFVMRLQSETSV
effect on cell migration (T47D cells): increased cell migration | effect on cell migration (T47D cells; listed as GFP-Vangl2^Lp): did not affect this increased cell migration | effect on cell migration (wild-type MEFs): increased cell migration | binding to individual GST-Scrib PDZ3 (Scrib PDZ3 domain): most efficient | effect on cell migration (MEF^Crc/Crc): not significantly affected relative to control conditions | binding to GST-Scrib PDZ1-4 [1]: efficient binding | binding to individual GST-Scrib PDZ4 (Scrib PDZ4): some weak binding

B2: HA-tagged Vangl2: HA-tagged Vangl2 expressed in HEK 293T cells (protein)
chain: B1 chain
interaction with SNX27 (SNX27): interacts

B3: GFP-Vangl2ΔTSV: GFP-Vangl2 with deletion of the classical PDZ binding motif (protein)
chain: MDTESQYSGYSYKSGHSRSSRKHRDRRDRHRSKSRDGGRGDKSVTIQAPGEPLLDNESTRGDERDDNWGETTTVVTGTSEHSISHDDLTRIAKDMEDSVPLDCSRHLGVAAGATLALLSFLTPLAFLLLPPLLWREELEPCGTACEGLFISVAFKLLILLLGSWALFFRRPKASLPRVFVLRALLMVLVFLLVVSYWLFYGVRILDARERSYQGVVQFAVSLVDALLFVHYLAVVLLELRQLQPQFTLKVVRSTDGASRFYNVGHLSIQRVAVWILEKYYHDFPVYNPALLNLPKSVLAKKVSGFKVYSLGEENSTNNSTGQSRAVIAAAARRRDNSHNEYYYEEAEHERRVRKRRARLVVAVEEAFTHIKRLQEEEQKNPREVMDPREAAQAIFASMARAMQKYLRTTKQQPYHTMESILQHLEFCITHDMTPKAFLERYLAAGPTIQYHKERWLAKQWTLVSEEPVTNGLKDGIVFLLKRQDFSLVVSTKKVPFFKLSEEFVDPKSHKFVMRLQSE
effect on cell migration (T47D cells): in contrast to the deletion of the classical PDZ binding motif

VLKNMNDPAWDETNL [soluble non-biotinylated βPIX carboxy-terminal peptide (HTRF)]
EC50 (GST-Scrib PDZ3): 8 µM
